Drawing on ChEMBL document CHEMBL1152541, “Staurosporine tethered peptide ligands that target cAMP-dependent protein kinase (PKA): optimization and selectivity profiling” (Bioorg Med Chem, 2009), this text covers Activity for three molecules.

Experiment [1] has as its target Ephrin type-A receptor 2 (Homo sapiens) (UniProt P29317). Description: Binding affinity to human EPHA2 at 500 nM by cell-based competition binding assay relative to control in presence of DTT. An outline of the steps: (§1)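 Commercial (Ambit) competitive kinase-binding panel of 90 kinases measured the binding profile. Run under reducing conditions of 7.5 mM DTT. Binding is expressed relative to control.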

Experiment [2] concerns the target Receptor tyrosine-protein kinase erbB-4 (Homo sapiens) (UniProt Q15303). Description: Binding affinity to human ERBB4 at 500 nM by cell-based competition binding assay relative to control in presence of DTT. An outline of the steps: as §1
The target of experiment [3] is Serine/threonine-protein kinase PLK3 (Homo sapiens) (UniProt Q9H4B4). Description: Binding affinity to human PLK3 at 500 nM by cell-based competition binding assay relative to control in presence of DTT.
Experiment [4] has as its target Receptor-type tyrosine-protein kinase FLT3 (Homo sapiens) (UniProt P36888). Description: Binding affinity to human FLT3 at 500 nM by cell-based competition binding assay relative to control in presence of DTT. An outline of the steps: as §1
Experiment [5] addresses Mitogen-activated protein kinase 9 (Homo sapiens) (UniProt P45984). The experiment can be described thus: Binding affinity to human JNK2 at 500 nM by cell-based competition binding assay relative to control in presence of DTT. Put shortly: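 Competition binding screen (Ambit) across a panel of 90 kinases, scoring test ligand displacement of each kinase's binding relative to control. The screen ran under reducing conditions with 7.5 mM DTT.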

Experiment [6] deals with Hepatocyte growth factor receptor (Homo sapiens) (UniProt P08581). The experiment can be described thus: Binding affinity to human MET at 500 nM by cell-based competition binding assay relative to control in presence of DTT.
Hepatocyte growth factor receptor (Homo sapiens), sequence (P08581 whole entry): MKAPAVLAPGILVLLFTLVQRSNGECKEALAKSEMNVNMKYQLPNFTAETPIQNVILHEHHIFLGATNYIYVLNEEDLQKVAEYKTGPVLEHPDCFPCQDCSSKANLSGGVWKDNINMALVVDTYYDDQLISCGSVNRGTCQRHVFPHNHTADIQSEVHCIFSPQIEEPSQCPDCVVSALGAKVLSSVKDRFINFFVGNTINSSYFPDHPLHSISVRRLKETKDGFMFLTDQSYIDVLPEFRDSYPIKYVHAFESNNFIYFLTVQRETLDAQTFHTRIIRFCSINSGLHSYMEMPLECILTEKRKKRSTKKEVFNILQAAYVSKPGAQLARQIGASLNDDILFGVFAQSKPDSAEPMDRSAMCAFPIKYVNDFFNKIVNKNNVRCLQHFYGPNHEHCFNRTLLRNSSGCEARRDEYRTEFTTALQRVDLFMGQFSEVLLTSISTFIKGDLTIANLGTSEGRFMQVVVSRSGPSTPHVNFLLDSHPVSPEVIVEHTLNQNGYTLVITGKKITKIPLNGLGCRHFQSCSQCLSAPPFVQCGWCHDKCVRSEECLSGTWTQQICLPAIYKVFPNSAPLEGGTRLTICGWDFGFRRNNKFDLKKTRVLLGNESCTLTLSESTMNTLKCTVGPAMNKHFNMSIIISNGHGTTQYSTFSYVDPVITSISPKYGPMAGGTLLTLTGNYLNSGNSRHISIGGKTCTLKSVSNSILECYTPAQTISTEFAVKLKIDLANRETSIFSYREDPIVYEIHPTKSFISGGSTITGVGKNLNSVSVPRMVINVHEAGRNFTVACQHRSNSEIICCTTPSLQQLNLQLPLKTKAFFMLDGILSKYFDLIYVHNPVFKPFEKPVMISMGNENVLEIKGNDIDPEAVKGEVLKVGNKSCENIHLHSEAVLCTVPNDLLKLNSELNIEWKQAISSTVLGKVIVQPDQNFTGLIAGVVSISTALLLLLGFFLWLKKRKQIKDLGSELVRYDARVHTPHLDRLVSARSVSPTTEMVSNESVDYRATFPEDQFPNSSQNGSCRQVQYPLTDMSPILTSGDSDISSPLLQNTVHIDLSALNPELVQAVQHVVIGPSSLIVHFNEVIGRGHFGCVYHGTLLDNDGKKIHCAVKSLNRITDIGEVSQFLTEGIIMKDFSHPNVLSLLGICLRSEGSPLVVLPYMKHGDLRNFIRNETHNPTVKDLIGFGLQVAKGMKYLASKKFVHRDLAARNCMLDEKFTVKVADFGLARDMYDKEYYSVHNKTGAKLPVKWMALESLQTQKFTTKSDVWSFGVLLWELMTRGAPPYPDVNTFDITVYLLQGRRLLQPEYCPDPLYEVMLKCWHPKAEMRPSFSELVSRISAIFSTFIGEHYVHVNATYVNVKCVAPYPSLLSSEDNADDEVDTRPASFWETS
For experiment [7], the target named is Fibroblast growth factor receptor 2 (Homo sapiens) (UniProt P21802). The experiment can be described thus: Binding affinity to human FGFR2 at 200 nM by cell-based competition binding assay relative to control in presence of DTT. Put shortly: as §1
In experiment [8] the target is Platelet-derived growth factor receptor alpha (Homo sapiens) (UniProt P16234). Description: Binding affinity to human PDGFRalpha at 200 nM by cell-based competition binding assay relative to control in presence of DTT.
Platelet-derived growth factor receptor alpha (Homo sapiens), sequence (P16234 whole entry): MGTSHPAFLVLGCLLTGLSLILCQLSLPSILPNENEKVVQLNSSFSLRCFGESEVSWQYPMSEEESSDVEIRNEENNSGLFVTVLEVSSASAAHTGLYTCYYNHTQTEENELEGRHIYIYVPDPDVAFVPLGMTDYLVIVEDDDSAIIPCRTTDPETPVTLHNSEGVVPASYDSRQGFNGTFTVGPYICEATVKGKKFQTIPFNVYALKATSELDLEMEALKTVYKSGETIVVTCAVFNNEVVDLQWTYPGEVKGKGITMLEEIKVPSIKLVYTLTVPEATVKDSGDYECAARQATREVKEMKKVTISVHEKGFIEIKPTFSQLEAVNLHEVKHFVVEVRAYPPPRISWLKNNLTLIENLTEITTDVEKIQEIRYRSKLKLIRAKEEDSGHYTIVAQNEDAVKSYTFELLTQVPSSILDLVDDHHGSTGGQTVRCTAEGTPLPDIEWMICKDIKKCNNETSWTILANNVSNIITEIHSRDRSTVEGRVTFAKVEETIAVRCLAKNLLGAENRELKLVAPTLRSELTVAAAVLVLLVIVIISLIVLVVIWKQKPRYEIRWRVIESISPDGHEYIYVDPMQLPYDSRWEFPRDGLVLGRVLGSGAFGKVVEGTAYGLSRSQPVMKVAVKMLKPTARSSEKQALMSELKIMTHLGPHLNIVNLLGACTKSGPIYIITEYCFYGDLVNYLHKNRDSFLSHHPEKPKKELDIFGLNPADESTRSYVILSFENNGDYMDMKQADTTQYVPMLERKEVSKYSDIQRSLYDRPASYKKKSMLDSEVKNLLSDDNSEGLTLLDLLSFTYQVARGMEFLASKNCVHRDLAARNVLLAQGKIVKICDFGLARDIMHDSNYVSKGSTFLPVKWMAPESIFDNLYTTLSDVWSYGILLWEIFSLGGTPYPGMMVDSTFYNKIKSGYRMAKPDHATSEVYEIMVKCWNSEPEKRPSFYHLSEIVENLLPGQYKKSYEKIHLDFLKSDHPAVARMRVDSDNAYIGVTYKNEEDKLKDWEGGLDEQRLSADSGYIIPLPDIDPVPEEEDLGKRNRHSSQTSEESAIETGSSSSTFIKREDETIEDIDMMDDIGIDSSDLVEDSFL
For experiment [9], the target named is RAC-beta serine/threonine-protein kinase (Homo sapiens) (UniProt P31751). The experiment can be described thus: Binding affinity to human AKT2 at 200 nM by cell-based competition binding assay relative to control in presence of DTT. An outline of the steps: (§2)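 Kinase binding profiling ran on a commercial (Ambit) competitive binding screen against a panel of 90 kinases. The screen used reducing conditions with 7.5 mM DTT. To withstand the DTT, the bivalent ligand was tested as its amide isostere, with the disulfide replaced. A staurosporine derivative carrying a 3 β-alanine linker was run as the reference compound.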

For experiment [10], the target named is Tyrosine-protein kinase BTK (Homo sapiens) (UniProt Q06187). The experiment can be described thus: Binding affinity to human BTK at 200 nM by cell-based competition binding assay relative to control in presence of DTT. An outline of the steps:
as §2

The target in experiment [11] is High affinity nerve growth factor receptor (Homo sapiens) (UniProt P04629). Description: Binding affinity to human TRKA at 200 nM by cell-based competition binding assay relative to control in presence of DTT.
High affinity nerve growth factor receptor (Homo sapiens), sequence (P04629 33-796 limits assumed): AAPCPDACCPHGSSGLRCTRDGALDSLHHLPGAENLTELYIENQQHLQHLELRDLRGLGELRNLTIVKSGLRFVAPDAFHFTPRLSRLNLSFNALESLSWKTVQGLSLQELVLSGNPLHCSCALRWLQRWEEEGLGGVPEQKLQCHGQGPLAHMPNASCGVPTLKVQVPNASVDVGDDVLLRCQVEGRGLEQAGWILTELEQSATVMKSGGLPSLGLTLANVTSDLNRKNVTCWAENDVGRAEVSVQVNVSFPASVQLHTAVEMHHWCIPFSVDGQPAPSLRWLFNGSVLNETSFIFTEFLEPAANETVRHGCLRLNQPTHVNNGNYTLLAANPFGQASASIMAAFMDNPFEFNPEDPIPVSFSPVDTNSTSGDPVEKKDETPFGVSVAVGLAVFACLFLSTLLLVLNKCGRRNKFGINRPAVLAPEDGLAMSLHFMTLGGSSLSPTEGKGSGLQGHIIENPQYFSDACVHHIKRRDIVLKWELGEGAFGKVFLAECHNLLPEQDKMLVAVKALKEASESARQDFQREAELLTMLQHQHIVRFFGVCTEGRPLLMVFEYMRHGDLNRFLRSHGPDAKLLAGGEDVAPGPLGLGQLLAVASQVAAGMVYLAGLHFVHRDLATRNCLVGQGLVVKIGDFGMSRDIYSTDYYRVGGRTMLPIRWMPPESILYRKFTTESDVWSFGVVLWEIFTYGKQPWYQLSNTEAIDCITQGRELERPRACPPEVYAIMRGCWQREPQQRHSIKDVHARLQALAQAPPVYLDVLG
Experiment [12] concerns the target T1, Serine/threonine-protein kinase Chk1 (Homo sapiens) (UniProt O14757).
T1 sequence (whole entry): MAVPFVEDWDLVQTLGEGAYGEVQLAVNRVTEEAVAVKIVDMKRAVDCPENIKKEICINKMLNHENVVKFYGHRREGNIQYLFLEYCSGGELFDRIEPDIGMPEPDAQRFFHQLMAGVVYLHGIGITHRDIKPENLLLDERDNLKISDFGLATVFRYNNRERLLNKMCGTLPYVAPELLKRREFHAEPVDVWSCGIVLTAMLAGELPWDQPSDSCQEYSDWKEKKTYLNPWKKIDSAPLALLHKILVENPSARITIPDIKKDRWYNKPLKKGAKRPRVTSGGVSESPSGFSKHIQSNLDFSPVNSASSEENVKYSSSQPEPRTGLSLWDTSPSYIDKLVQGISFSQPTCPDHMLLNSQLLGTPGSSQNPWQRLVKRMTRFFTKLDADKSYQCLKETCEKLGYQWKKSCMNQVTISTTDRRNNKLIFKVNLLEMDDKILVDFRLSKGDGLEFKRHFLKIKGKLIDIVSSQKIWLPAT
Description: Binding affinity to human CHEK1 at 50 nM by cell-based competition binding assay relative to control in presence of DTT. Put shortly: as §1

The target in experiment [13] is Casein kinase I isoform delta (Homo sapiens) (UniProt P48730). The experiment can be described thus: Binding affinity to human CSNK1D at 50 nM by cell-based competition binding assay relative to control in presence of DTT. Put shortly: as §1
Experiment [14] has as its target Proto-oncogene tyrosine-protein kinase receptor Ret (Homo sapiens) (UniProt P07949). Description: Binding affinity to human RET at 50 nM by cell-based competition binding assay relative to control in presence of DTT.
The target in experiment [15] is T2, TGF-beta receptor type-1 (Homo sapiens) (UniProt P36897).
T2 sequence (whole entry): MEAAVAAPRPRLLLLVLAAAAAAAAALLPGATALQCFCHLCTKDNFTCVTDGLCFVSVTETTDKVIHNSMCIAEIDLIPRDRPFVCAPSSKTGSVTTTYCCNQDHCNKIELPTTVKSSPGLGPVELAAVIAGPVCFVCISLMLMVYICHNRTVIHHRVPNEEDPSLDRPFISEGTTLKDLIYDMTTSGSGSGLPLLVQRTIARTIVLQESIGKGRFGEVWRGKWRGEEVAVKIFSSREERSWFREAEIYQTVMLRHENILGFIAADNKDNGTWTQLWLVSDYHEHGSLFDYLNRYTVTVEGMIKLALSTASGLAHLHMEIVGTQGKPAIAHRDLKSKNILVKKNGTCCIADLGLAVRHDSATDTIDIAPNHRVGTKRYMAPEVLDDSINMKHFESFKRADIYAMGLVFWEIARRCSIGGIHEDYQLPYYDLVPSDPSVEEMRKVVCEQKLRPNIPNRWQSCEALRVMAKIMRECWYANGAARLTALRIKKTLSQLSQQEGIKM
Description: Binding affinity to human TGFBR1 at 50 nM by cell-based competition binding assay relative to control in presence of DTT.

Experiment [16] addresses Receptor tyrosine-protein kinase erbB-2 (Homo sapiens) (UniProt P04626). The experiment can be described thus: Binding affinity to human ERBB2 at 50 nM by cell-based competition binding assay relative to control in presence of DTT. Put shortly:
as §1

Each structure is given as a SMILES string. *1 amine or outer side, *2 acyl side, *3 side chain or, on linkers, in order; H or OH if unused. Where a SMILES comes first, the peptide text is derived from it. Bridges are numbered along the chain shown (N, C = ends). [ ]: non-standard residue; d: D form. The star is where a group is joined. Staurosporine = CO[C@@H]1[C@H](N(C)*)C[C@H]2O[C@]1(C)n1c3ccccc3c3c4c(c5c6ccccc6n2c5c31)C(=O)NC4; Suc = O=C(CCC(=O)[*:2])[*:1]; Dap = NC[C@H](N)C(=O)O; βAla = NCCC(=O)O

Mitogen-activated protein kinase 9 (Homo sapiens), sequence (P45984 whole entry, looked up): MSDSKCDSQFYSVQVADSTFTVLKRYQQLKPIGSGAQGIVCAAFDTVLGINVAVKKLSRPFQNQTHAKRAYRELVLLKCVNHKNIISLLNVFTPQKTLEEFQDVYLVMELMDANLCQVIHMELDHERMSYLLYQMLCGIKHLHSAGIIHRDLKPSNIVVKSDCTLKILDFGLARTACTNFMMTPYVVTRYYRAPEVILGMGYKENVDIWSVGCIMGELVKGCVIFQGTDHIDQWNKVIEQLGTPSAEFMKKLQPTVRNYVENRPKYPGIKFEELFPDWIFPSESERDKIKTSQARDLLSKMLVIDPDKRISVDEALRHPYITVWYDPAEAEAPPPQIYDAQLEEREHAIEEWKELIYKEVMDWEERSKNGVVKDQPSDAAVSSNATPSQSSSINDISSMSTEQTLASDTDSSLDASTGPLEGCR
Proto-oncogene tyrosine-protein kinase receptor Ret (Homo sapiens), sequence (P07949 whole entry): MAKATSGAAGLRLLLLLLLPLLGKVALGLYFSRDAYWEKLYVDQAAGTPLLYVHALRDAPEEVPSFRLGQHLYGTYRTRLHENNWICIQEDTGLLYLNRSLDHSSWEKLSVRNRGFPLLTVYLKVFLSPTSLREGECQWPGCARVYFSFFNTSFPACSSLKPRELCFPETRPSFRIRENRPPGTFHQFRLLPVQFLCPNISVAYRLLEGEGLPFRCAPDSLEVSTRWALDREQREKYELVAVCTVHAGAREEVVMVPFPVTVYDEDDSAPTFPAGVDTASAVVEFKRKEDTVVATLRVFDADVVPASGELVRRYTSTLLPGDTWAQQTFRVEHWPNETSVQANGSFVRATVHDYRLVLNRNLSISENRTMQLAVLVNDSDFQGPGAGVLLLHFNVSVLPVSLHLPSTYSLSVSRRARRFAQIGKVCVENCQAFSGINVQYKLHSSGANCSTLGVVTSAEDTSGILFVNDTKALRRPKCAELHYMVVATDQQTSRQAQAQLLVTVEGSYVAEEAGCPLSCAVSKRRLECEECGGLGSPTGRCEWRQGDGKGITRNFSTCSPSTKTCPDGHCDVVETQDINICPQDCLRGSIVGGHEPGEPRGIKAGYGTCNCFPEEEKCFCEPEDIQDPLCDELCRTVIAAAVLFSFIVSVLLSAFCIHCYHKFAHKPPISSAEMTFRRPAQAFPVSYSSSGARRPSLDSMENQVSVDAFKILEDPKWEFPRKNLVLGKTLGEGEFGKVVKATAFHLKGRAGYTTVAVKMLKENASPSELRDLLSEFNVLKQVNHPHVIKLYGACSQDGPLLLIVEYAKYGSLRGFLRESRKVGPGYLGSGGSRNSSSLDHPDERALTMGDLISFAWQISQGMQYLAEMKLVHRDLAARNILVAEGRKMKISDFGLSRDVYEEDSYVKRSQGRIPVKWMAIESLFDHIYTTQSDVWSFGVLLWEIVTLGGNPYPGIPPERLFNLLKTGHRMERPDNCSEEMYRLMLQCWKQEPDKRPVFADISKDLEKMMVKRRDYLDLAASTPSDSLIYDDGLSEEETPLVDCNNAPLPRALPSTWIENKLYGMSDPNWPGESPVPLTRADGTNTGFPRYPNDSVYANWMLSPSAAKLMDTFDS

As to `CO[C@@H]1[C@H](N(C)C(=O)CCC(=O)NCCC(=O)NCCC(=O)NCCC(N)=O)C[C@H]2O[C@]1(C)n1c3ccccc3c3c4c(c5c6ccccc6n2c5c31)C(=O)NC4`, the Activity is 80% in [1]; 70% in experiment [2]; 100% in experiment [3]; 0.35% in [4]; 87% in experiment [5]; 46% in experiment [6].
For the molecule `CO[C@@H]1[C@H](N(C)C(=O)CCC(=O)NCCC(=O)NCCC(=O)NCCC(=O)NCCC(=O)NCCC(=O)NCCC(=O)NCCC(=O)N[C@H]2CSSC[C@@H](C(=O)NCC(N)=O)NC(=O)CNC(=O)[C@H](Cc3ccccc3)NC(=O)[C@H](C(C)C)NC(=O)[C@H](CCCNC(=N)N)NC(=O)[C@H](Cc3ccccc3)NC(=O)[C@H](C(C)C)NC2=O)C[C@H]2O[C@]1(C)n1c3ccccc3c3c4c(c5c6ccccc6n2c5c31)C(=O)NC4` ({Staurosporine-Suc-βAla-βAla-βAla-βAla-βAla-βAla-βAla}-CVFRVFGCG-NH2; disulfide 1-8), the Activity in experiment [7] worked out at 66%; in experiment [8], 41%; in experiment [9] it was 100%; in experiment [10], 62%; in [11], 57%.
Consider `CO[C@@H]1[C@H](N(C)C(=O)CCC(=O)NCCC(=O)NCCC(=O)NCCC(=O)NCCC(=O)NCCC(=O)NCCC(=O)NCCC(=O)N[C@H]2CNC(=O)C[C@@H](C(N)=O)NC(=O)CNC(=O)[C@H](Cc3ccccc3)NC(=O)[C@H](C(C)C)NC(=O)[C@H](CCCNC(=N)N)NC(=O)[C@H](Cc3ccccc3)NC(=O)[C@H](C(C)C)NC2=O)C[C@H]2O[C@]1(C)n1c3ccccc3c3c4c(c5c6ccccc6n2c5c31)C(=O)NC4` ({Staurosporine-Suc-βAla-βAla-βAla-βAla-βAla-βAla-βAla}-[Dap]VFRVFGD-NH2; lactam 1-8), for which the Activity in [12] was 91%; in experiment [13] it was 100%; in experiment [14], 94%; in [15], 100%; in experiment [16], 100%.
